# Source: PubChem
# Scp1 inh = Scp-1 (human) phosphatase inhibition | Recombinant Scp1, phosphopeptide, malachite green phosphate absorbance | inhibition, % at 20 µM | actives 0.88% (n = 340,000);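 active = inhibition above about 50% at 20 µM, limit read from the data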;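 note: plate controls were DMSO wells with enzyme for no effect and wells lacking enzyme for full effect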
# Target sequence (Q9GZU7 76-261 limits assumed): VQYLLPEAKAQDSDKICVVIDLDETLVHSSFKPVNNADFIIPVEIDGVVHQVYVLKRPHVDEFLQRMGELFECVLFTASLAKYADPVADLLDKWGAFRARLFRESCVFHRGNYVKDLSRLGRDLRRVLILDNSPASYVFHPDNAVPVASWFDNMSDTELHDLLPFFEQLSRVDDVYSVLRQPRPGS
#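 Material – SCP-1 phosphatase catalytic domain, residues 76-261 · Buffer or medium – Acidic Tris acetate buffer with magnesium and detergent · Also added – Phospho 17-mer peptide substrate · Compound – single 20 µM dose, 1% DMSO · Times – 45 min room-temperature reaction, 5 min colour, 30 min stabiliser · Technique – Phosphate-binding colour reagent, absorbance read at 630 nm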
# STEP inh = inhibitors of human striatal-enriched phosphatase STEP; P54829; recombinant STEP, OMFP fluorogenic substrate, fluorescence; inhibition, % at 20 µM; actives 0.25% (n = 360,000); AID 588621;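 active = inhibition at 20 µM, scaled per plate between control wells, above about 37%, limit read from the data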;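 note: 0% = DMSO with enzyme and substrate and 100% = substrate only without enzyme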
#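 System: STEP (striatal-enriched tyrosine phosphatase) enzyme, cell-free; medium: Bis-Tris pH 6.0 buffer with DTT, detergent; dosing: 20 µM, 1% DMSO; times: reaction 20 min, ambient temperature; detection: fluorescence, 480/540 nm; read-out basis: normalized % inhibition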
# SUMO1-SIM PPI = modulators of human SUMO1-mediated protein-protein interactions | actives 0.33% (n = 360,000) | AID 602429 | inhibition, % at 20 µM | SUMO1 binding to a labelled peptide, TR-FRET, 1 h | P63165; in the data active = inhibition above about 37%
# Target sequence (P63165 whole entry, looked up): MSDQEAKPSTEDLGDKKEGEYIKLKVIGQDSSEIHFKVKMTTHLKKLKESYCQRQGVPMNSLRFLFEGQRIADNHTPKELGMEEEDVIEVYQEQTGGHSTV
# DNMT1 block = DNMT1 (human) enzyme inhibition | P26358 | DNMT1 molecular beacon, Hinp1I cleavage, fluorescence | inhibition (reported as % activation of signal), % at 10 µM | actives 0.83% (n = 360,000); in the data active = inhibition above about 50%
# CFTR F508del cor = CFTR F508del correction in bronchial cells. CFBE cells, YFP halide quenching; stimulated with forskolin plus potentiator P3; % fluorescence drop versus neutral controls. activity (quench increase), % at 7.58 µM. actives 0.36% (n = 350,000);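 active = mean added fluorescence quench of at least 8% versus neutral control, with both replicates also reaching 8%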;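 note: cells transiently co-express mutant CFTR-F508del with the halide-sensitive YFP; corrector assay measuring rescue of mutant channel to the surface after 24 h compound exposure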
# LMPTP block = LMPTP (human) inhibition | actives 0.22% (n = 360,000) | P24666 | inhibition, % at 20 µM | recombinant LMPTP-A, OMFP fluorogenic substrate, fluorescence intensity;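 active = compounds that cut the enzyme signal by at least half of the control window in the single-dose screen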;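 note: plate controls were DMSO wells with enzyme plus substrate for no effect and substrate without enzyme for full effect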
# Target sequence (P24666 whole entry, looked up): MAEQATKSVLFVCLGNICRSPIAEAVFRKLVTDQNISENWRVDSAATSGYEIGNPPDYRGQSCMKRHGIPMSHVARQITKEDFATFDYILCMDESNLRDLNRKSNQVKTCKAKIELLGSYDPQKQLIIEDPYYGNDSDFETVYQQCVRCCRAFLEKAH
#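 test system = LMPTP-A | amount = 0.625 nM LMPTP-A final | reagent = fluorogenic phosphatase substrate OMFP at 400 µM final | incubation = 50 min at room temperature | benchmarks = no-enzyme low control, uninhibited high control | medium = Bis-Tris pH 6.0, DTT, detergent | signal = fluorescence intensity of OMFP turnover product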
# Scp1 confirm = Scp-1 (human) inhibition, single-dose confirmed; AID 540281; shares compounds with Scp1 inh; recombinant SCP-1 catalytic domain, phosphate release, malachite green absorbance; inhibition, % at 20 µM; actives 61% (n = 2,500);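 note: plate controls were DMSO with enzyme for no effect and buffer wells lacking enzyme for full effect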
# MG interference = interferes with malachite green readout, flagging false Scp-1 hits; shares compounds with Scp1 inh; Colorimetric interference counterscreen, malachite green absorbance 630 nm; apparent inhibition (interference), % at 20 µM; 2,500 tested, under 10 active; AID 540313;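 note: compounds added after enzyme reaction finished so only phosphate colour detection is probed; plate controls were DMSO wells with completed Scp-1 reaction for no effect and substrate wells lacking enzyme for full effect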
# Scp-1 Tm shift = binds human Scp-1, shifting its melting temperature | AID 540329 | actives 25% (n = 1,500) | shares compounds with Scp1 inh | Recombinant SCP1, Sypro Orange thermal shift Tm | thermal shift relative to vanadate control, % at 40 µM;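 active = substances whose mean melting-temperature shift, as a percentage of the reference inhibitor's shift, reaches about 5.3%, limit read from the data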;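 note: 0% = Tm of DMSO wells and 100% = Tm with sodium orthovanadate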
# Beacon interf DR = shows spectral interference in the DNMT1 beacon assay; IC50, µM; shares compounds with DNMT1 block; 200 tested, under 10 active; molecular beacon fluorescence, spectral interference counter-screen; call rule not given here
# DNMT1 confirm = confirmation of human DNMT1 inhibitors; actives 8% (n = 2,300); inhibition, % at 10 µM; AID 602385; DNMT1 molecular beacon HinP1I cleavage, fluorescence; shares compounds with DNMT1 block;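 active = average inhibition of at least 30% in the single-concentration confirmation test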
# Beacon interf = shows spectral interference in the DNMT1 beacon assay; DNMT1 molecular beacon spectral interference counterscreen, fluorescence 485/520; actives 1% (n = 2,300); shares compounds with DNMT1 block; AID 602387; activation (fluorescence interference), % at 10 µM;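 active = activation of at least 30% at 10 µM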;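 note: DNMT1 catalytic domain with a HinP1I cleavage step and a FAM/dabcyl DNA beacon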
# The depositor's hits bear a star; . = no result given. Hits are enriched below; roughly 1.6% of the tested compounds scored in any of these assays.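 Rule for the calls, unless noted: active = inhibition of at least 30% at 20 µM; inactive = the rest.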
SMILES,Scp1 inh,STEP inh,SUMO1-SIM PPI,DNMT1 block,CFTR F508del cor,LMPTP block,Scp1 confirm,MG interference,Scp-1 Tm shift,DNMT1 confirm,Beacon interf,others
CC(C)(O)c1cn([C@H]2C[C@@H]3O[C@@H](CO)CC[C@@H]3O[C@@H]2CCc2ccc(-c3ccncc3)cc2)nn1,.,.,.,.,0,.,.,.,.,.,.,
COc1ccc(-c2nnc(NC(=O)c3cccs3)s2)c(OC)c1,96*,14,13,80*,0,45,67*,-16,-18,2,-4,
CCC1=NN2C(=N)/C(=C\c3ccc(OCc4cc(=O)n5nc(CC)sc5n4)c(OC)c3)C(=O)N=C2S1,75*,0,44*,87*,0,3,51*,-8,3,15,0,
O=[N+]([O-])c1ccc(/C=N/Nc2nc3ccccc3o2)cc1,50*,34,6,56*,4,42,56*,-12,5,6,0,
Nc1cc2c(cc1[N+](=O)[O-])OCCO2,-4,1,-31,0,.,1,.,.,.,.,.,
COc1ccc(/C=C(\C#N)C(=O)NCCc2ccccc2)cc1OCc1ccccc1,-24,1,0,-10,.,5,.,.,.,.,.,
O=C(CCS(=O)(=O)c1ccc(Br)cc1)NCCC1=CCCCC1,63*,7,1,65*,-1,0,72*,-10,-22,6,1,
COc1cc(NCCCn2ccc(NC(=O)OCc3ccccc3)nc2=O)cc(OC)c1OC,-11,-1,-1,-23,3,-1,-7,-8,.,.,.,
C[C@@H]1CN([C@@H](C)CO)C(=O)c2cc(-c3cccnc3)cnc2O[C@H]1CN(C)C(=O)Cc1cccnc1,.,.,.,.,2,.,.,.,.,.,.,
C[C@H](CO)N1C[C@H](C)[C@@H](CN(C)C(=O)Nc2ccc(C(F)(F)F)cc2)Oc2ncc(C#C[C@@H](C)O)cc2C1=O,.,.,.,.,-1,.,.,.,.,.,.,
C#CCSc1nsc(SCC#C)c1C#N,80*,14,11,77*,.,26,66*,-16,1,16,2,
O=C(/C=C/c1ccco1)N1CCN(S(=O)(=O)c2ccccc2)CC1,73*,18,6,66*,0,10,70*,-10,-10,4,4,
O=C(Nc1ccccc1)c1nc[nH]c1C(=O)NCc1ccccc1,-11,-6,12,3,5,1,.,.,.,.,.,
O=C1NC(=S)NC1=Cc1ccco1,59*,9,8,53*,1,14,54*,-4,2,5,2,
C/C=C/c1ccc([C@@H]2[C@H](CO)N(C(C)=O)C23CN(C(=O)c2ccncc2)C3)cc1,.,.,.,.,1,.,.,.,.,.,.,
O=C(NNC(=O)c1cc(-c2ccco2)nc2ccccc12)c1ccccc1,-1,-3,-9,24,0,0,.,.,.,.,.,
CC(C)NC(=O)N(C)C[C@@H]1OCCCC[C@@H](C)Oc2ccc(NS(=O)(=O)c3ccc(F)cc3)cc2C(=O)N([C@H](C)CO)C[C@H]1C,.,.,.,.,-1,.,.,.,.,.,.,
